Data from ChEMBL document CHEMBL3124866, “Small molecular antibacterial peptoid mimics: the simpler the better!” (J Med Chem, 2014).
Converted amounts (≈) assume the structure as drawn. The source made the active and inactive calls. The calls are words filed in the database; no cut-off is given here. Residues, ends and D or L forms follow the SMILES beside them.

Legend:
Pseudomonas aeruginosa [1] = experiment: Antibacterial activity against Pseudomonas aeruginosa ATCC 27853 after 24 hrs by broth microdilution assay; format: functional; conditions: ATCC 27853, 24 h
Escherichia coli [2] = experiment: Antibacterial activity against Escherichia coli ATCC 25922 after 24 hrs by broth microdilution assay; format: functional; conditions: ATCC 25922, 24 h
Staphylococcus aureus [3] = experiment: Antibacterial activity against Staphylococcus aureus ATCC 29213 after 24 hrs by broth microdilution assay; format: functional; conditions: ATCC 29213, 24 h
Klebsiella pneumoniae = experiment: Antibacterial activity against beta-lactam-resistant Klebsiella pneumoniae ATCC 700603 after 24 hrs by broth microdilution assay; format: functional; conditions: ATCC 700603, 24 h
Outline: (§1)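 MIC by broth microdilution. Cultures were grown 6 h to ~10^9 cfu/mL, then diluted to 10^5 cfu/mL. Media: yeast-dextrose broth for MRSA, BHI for VRE, and beef extract/peptone nutrient broth for K. pneumoniae. Compounds were serially diluted in water, 50 µL added to 150 µL cells, and incubated 24 h at 37 °C. OD600 triplicates were sigmoid-fitted; MIC is the point where OD equals the no-bacteria control. Mean ± SEM of ≥2 experiments.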

Enterococcus faecium [4] = experiment: Antibacterial activity against vancomycin-resistant Enterococcus faecium ATCC 51559 after 24 hrs by broth microdilution assay; format: functional; conditions: ATCC 51559, 24 h; outline: as §1
Staphylococcus aureus [5] = experiment: Antibacterial activity against methicillin-resistant Staphylococcus aureus ATCC 33591 after 24 hrs by broth microdilution assay; format: functional; conditions: ATCC 33591, 24 h; outline: as §1
Enterococcus faecium [6] = experiment: Antibacterial activity against Enterococcus faecium ATCC 29212 after 24 hrs by broth microdilution assay; conditions: ATCC 29212, 24 h
Staphylococcus aureus [7] = experiment: Antibacterial activity against drug-sensitive Staphylococcus aureus MTCC 737 assessed as cytoplasmic membrane depolarization at MIC measured up to 12 mins by DiSC3(5) dye-based fluorimetric analysis; format: functional, organism-based
Outline: (§2)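 Mid-log cells were washed and resuspended at 10^8 cfu/mL in 5 mM glucose, 5 mM HEPES and 100 mM KCl (1:1:1). They were loaded with 2 µM DiSC3(5) for 10 min (S. aureus) or 20 min (P. aeruginosa, E. coli), then stabilized 2 min at room temperature. Compound was added and depolarization read as fluorescence increase (ex 622 nm, em 670 nm) over 10 min.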

[8] = Therapeutic index, ratio of HC50 for human erythrocytes to MIC for drug-sensitive Pseudomonas aeruginosa ATCC 4676; conditions: read-out: TI
Staphylococcus aureus [9] = experiment: Antibacterial activity against drug-sensitive Staphylococcus aureus MTCC 737 assessed as formation of blebs and holes at 10 X MIC after 2 hrs by field-emission scanning electron microscopic analysis; format: functional, organism-based
Outline: (§3)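 Cells grown 6 h (E. coli in LB, S. aureus in yeast-dextrose broth) were resuspended at 10^6 cells/mL in nutrient media pH 7.4. They were treated at 10× MIC at 37 °C for 2 h with 250 rpm shaking, beside an untreated control. Cells were pelleted, dehydrated through a 30–100% ethanol series and dried on silicon wafer. S. aureus was sputter-coated; E. coli was imaged uncoated by FESEM.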

Escherichia coli [10] = experiment: Antibacterial activity against drug-sensitive Escherichia coli MTCC 443 assessed as merging of dead bacteria with each other at 10 X MIC after 2 hrs by field-emission scanning electron microscopic analysis; format: functional, organism-based; outline: as §3
Escherichia coli [11] = experiment: Antibacterial activity against drug-sensitive Escherichia coli MTCC 443 assessed as disruption of cell membrane at 10 X MIC after 2 hrs by field-emission scanning electron microscopic analysis; format: functional, organism-based; outline: as §3
Staphylococcus aureus [12] = experiment: Antibacterial activity against drug-sensitive Staphylococcus aureus MTCC 737 assessed as change in cell membrane morphology at 10 X MIC after 1.5 hrs by SYTO and propidium iodide staining-based fluorescence microscopic analysis; format: functional, organism-based
Outline: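 Suspension at 10^9 cells/mL was treated at 10× MIC for 1.5 h, beside an untreated control. Cells were pelleted, resuspended in PBS and mixed with a probe mix of 3.0 µM SYTO 9 and 15.0 µM PI. After 15 min in the dark, cells were examined by fluorescence microscopy.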

Escherichia coli [13] = experiment: Antibacterial activity against drug-sensitive Escherichia coli MTCC 443 assessed as outer cytoplasmic membrane permeabilization at MIC measured up to 10 mins by N-phenylnaphthylamine dye-based fluorescence assay; format: functional, organism-based
Outline: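 Mid-log E. coli (6 h, 10^8 cells/mL) were washed and resuspended in 5 mM glucose/5 mM HEPES pH 7.2 with 10 µM NPN. Compound was added in water. Outer membrane uptake of NPN was followed as fluorescence increase (ex 350 nm, em 420 nm) for 10 min.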

Staphylococcus aureus [14] = experiment: Antibacterial activity against drug-sensitive Staphylococcus aureus MTCC 737 assessed as inner cytoplasmic membrane permeabilization at MIC measured up to 10 mins by propidium iodide staining-based fluorescence assay; format: functional, organism-based
Outline: (§4)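 Mid-log S. aureus were harvested, washed and resuspended in 5 mM HEPES/5 mM glucose pH 7.2 containing 15 µM propidium iodide. Compound was added and PI uptake followed as fluorescence increase (ex 535 nm, em 617 nm) for 10 min.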

Escherichia coli [15] = experiment: Antibacterial activity against drug-sensitive Escherichia coli MTCC 443 at MIC measured […] by DiSC3(5) dye-based fluorimetric analysis; format: functional, organism-based; outline: as §2
[16] = Stability of the compound assessed as trypsin (unknown origin)-mediated drug degradation at 1 mg/ml up to 24 hrs by LC-MS analysis; format: ADME; conditions: human
Outline: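 Compound at 1 mg/mL (solution before mixing) was incubated with trypsin in 0.1 M NH4HCO3 at 37 °C. Aliquots were taken from 0 min to 24 h, diluted with water and analyzed by LC-MS for new products and total ion current. A no-trypsin control was sampled at 0 and 24 h.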

Staphylococcus aureus [17] = experiment: Antibacterial activity against drug-sensitive Staphylococcus aureus MTCC 737 preincubated for 3 hrs in 50% human plasma measured after 24 hrs by broth microdilution assay; format: functional; conditions: MTCC 737, Plasma
Outline: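 Plasma was separated by centrifuging fresh human blood. Compound at 1600 µg/mL in 50% plasma was preincubated at 37 °C for 0, 3 or 6 h. Two-fold dilutions were added 1:3 to S. aureus at 10^5 cfu/mL and incubated 37 °C for 24 h. MIC was read by OD as in the broth assay.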

Staphylococcus aureus [18] = experiment: Bactericidal activity against drug-sensitive Staphylococcus aureus MTCC 737 at 2 X MIC after 24 hrs by time-kill assay; format: functional, organism-based
Outline: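 S. aureus at ~1.8×10^6 CFU/mL in fresh media was exposed at MIC and 2× MIC. Samples were taken at 0, 1, 2, 3, 6 and 24 h and serially diluted 10-fold in 0.9% saline. They were plated on yeast-dextrose agar at 37 °C overnight, and colonies were counted as log10 CFU/mL.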

[19] = Retention time of the compound by HPLC analysis; format: physicochemical
[20] = Hemolytic activity in human erythrocytes after 1 hr by spectrophotometric analysis; format: ADME, cell-based, Erythrocyte
Outline: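 Heparinized fresh human erythrocytes at 5 vol% in PBS pH 7.4 were mixed 3:1 with serially diluted compound and held 1 h at 37 °C. Plates were centrifuged and supernatant A540 read. Hemolysis was scaled between an untreated control and a Triton X-100 (100% lysis) control. HC50 is the mean of at least two independent triplicate experiments.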

Pseudomonas aeruginosa [21] = experiment: Antibacterial activity against drug-sensitive Pseudomonas aeruginosa ATCC 4676 after 24 hrs by broth microdilution assay; format: functional; conditions: ATCC 4676, 24 h
Outline: (§5)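 Bacteria grown 6 h to ~10^9 cfu/mL and diluted to 10^5 cfu/mL in nutrient media. Growth media were LB (E. coli), yeast-dextrose broth (S. aureus, P. aeruginosa) and BHI (E. faecium). Compound was serially diluted in water and added 1:3 to bacteria, then incubated 37 °C for 24 h with OD600 read-out. Triplicate ODs were sigmoid-fitted; MIC was taken where OD matched the no-bacteria control. At least two independent experiments.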

Escherichia coli [22] = experiment: Antibacterial activity against drug-sensitive Escherichia coli MTCC 443 after 24 hrs by broth microdilution assay; format: functional; conditions: MTCC 443, 24 h; outline: as §5
Enterococcus faecium [23] = experiment: Antibacterial activity against drug-sensitive Enterococcus faecium ATCC 19634 after 24 hrs by broth microdilution assay; format: functional; conditions: ATCC 19634, 24 h; outline: as §5
Staphylococcus aureus [24] = experiment: Antibacterial activity against drug-sensitive Staphylococcus aureus MTCC 737 after 24 hrs by broth microdilution assay; format: functional; conditions: MTCC 737, 24 h; outline: as §5
Escherichia coli [25] = experiment: Ratio of MSI-78 MIC to compound MIC for Escherichia coli; format: functional
Staphylococcus aureus [26] = experiment: Antibacterial activity against drug-sensitive Staphylococcus aureus MTCC 737 assessed as inner cytoplasmic membrane permeabilization at 2 X MIC to 4 X MIC measured up to 10 mins by propidium iodide staining-based fluorescence assay; format: functional, organism-based; outline: as §4
Pseudomonas aeruginosa [27] = experiment: Antibacterial activity against drug-sensitive Pseudomonas aeruginosa ATCC 4676 at MIC to 2 X MIC measured […] by DiSC3(5) dye-based fluorimetric analysis; format: functional, organism-based; outline: as §2
Staphylococcus aureus [28] = experiment: Antibacterial activity against drug-sensitive Staphylococcus aureus MTCC 737 assessed as cytoplasmic membrane depolarization at MIC to 4 X MIC measured […] by DiSC3(5) dye-based fluorimetric analysis; format: functional, organism-based; outline: as §2
Staphylococcus aureus [29] = experiment: Bactericidal activity against methicillin-resistant Staphylococcus aureus ATCC 33591 at 3 X MIC after 6 hrs by time-kill assay; format: functional, organism-based
Outline: (§6)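 Time-kill: MRSA (~1.8×10^6 CFU/mL in fresh media) exposed at 37 °C to compound at 1×, 3× or 6× MIC. Aliquots taken at 0, 1, 2, 3, 6 and 24 h, 10-fold serially diluted in 0.9% saline, plated on yeast-dextrose agar, incubated overnight at 37 °C. Colonies counted, expressed as log10 CFU/mL.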

Staphylococcus aureus [30] = experiment: Bactericidal activity against methicillin-resistant Staphylococcus aureus ATCC 33591 at 6 X MIC after 1 hr by time-kill assay; format: functional; outline: as §6

Row | SMILES | MIC (Klebsiella pneumoniae) [µg/mL] | MIC (Enterococcus faecium [4]) [µg/mL] | MIC (Staphylococcus aureus [5]) [µg/mL] | Retention_time [19] [min] | HC50 at 1 h [20] [µg/mL] | MIC (Pseudomonas aeruginosa [21]) [µg/mL] | MIC (Escherichia coli [22]) [µg/mL] | MIC (Enterococcus faecium [23]) [µg/mL] | MIC (Staphylococcus aureus [24]) [µg/mL] | other results
1 | CC[C@H](C)[C@H](NC(=O)CN)C(=O)NCC(=O)N[C@@H](CCCCN)C(=O)N[C@@H](Cc1ccccc1)C(=O)N[C@@H](CC(C)C)C(=O)N[C@@H](CCCCN)C(=O)N[C@@H](CCCCN)C(=O)N[C@@H](C)C(=O)N[C@@H](CCCCN)C(=O)N[C@@H](CCCCN)C(=O)N[C@@H](Cc1ccccc1)C(=O)NCC(=O)N[C@@H](CCCCN)C(=O)N[C@@H](C)C(=O)N[C@@H](Cc1ccccc1)C(=O)N[C@H](C(=O)N[C@@H](CCCCN)C(=O)N[C@H](C(=O)N[C@@H](CC(C)C)C(=O)N[C@@H](CCCCN)C(=O)N[C@@H](CCCCN)C(N)=O)[C@@H](C)CC)C(C)C [PEXIGANAN] (H-GIGKFLKKAKKFGKAFVKILKK-NH2) | 8 (≈ 3.23 µM) | 8 (≈ 3.23 µM) | 16 (≈ 6.46 µM) | – | – | – | – | – | – | MIC (Pseudomonas aeruginosa [1]): 8 µg/mL (≈ 3.23 µM); MIC (Escherichia coli [2]): 16 µg/mL (≈ 6.46 µM); MIC (Staphylococcus aureus [3]): 8 µg/mL (≈ 3.23 µM); MIC (Enterococcus faecium [6]): 64 µg/mL (≈ 25.8 µM)
2 | CCCCCCN(Cc1cccc2ccccc12)C(=O)[C@@H](N)CCCCN.O=C(O)C(F)(F)F.O=C(O)C(F)(F)F | 100 | 54 | 65 | 11.8 | 508 | 11 | 25 | 34 | 20 | Activity (Staphylococcus aureus [7]): Active; selectivity ratio [8]: 50; Activity (Staphylococcus aureus [9]): Active; Activity (Escherichia coli [10]): Active; Activity (Escherichia coli [11]): Active; Activity (Staphylococcus aureus [12]): Active; Activity (Escherichia coli [13]): Active; Activity (Staphylococcus aureus [14]): Active; Activity (Escherichia coli [15]): Active; Stability [16]: Stable; MIC (Staphylococcus aureus [17]): 30 µg/mL; Activity (Staphylococcus aureus [18]): Active
3 | CCCCCCCCN(Cc1c2ccccc2c(Cl)c2ccccc12)C(=O)[C@@H](N)CCCCN.O=C(O)C(F)(F)F.O=C(O)C(F)(F)F | 4.3 | 3 | 2.3 | 14.6 | 64 | 3.8 | 2.9 | 2.5 | 2.2 | Ratio (Escherichia coli [25]): 5
4 | CCCCN(Cc1cccc2ccccc12)C(=O)[C@@H](N)CCCCN.O=C(O)C(F)(F)F.O=C(O)C(F)(F)F | > 100 | > 100 | > 100 | 10.8 | > 1000 | > 100 | > 100 | > 100 | > 100 | –
5 | CCCCCCCCCCN(Cc1c2ccccc2c(Cl)c2ccccc12)C(=O)[C@@H](N)CCCCN.O=C(O)C(F)(F)F.O=C(O)C(F)(F)F | 7.6 | 5.6 | 4.6 | 15.6 | 71 | 11 | 26 | 4.9 | 7.1 | –
6 | CCCCCCN(Cc1c2ccccc2c(Cl)c2ccccc12)C(=O)[C@@H](N)CCCCN.O=C(O)C(F)(F)F.O=C(O)C(F)(F)F | 16 | 5.2 | 2.8 | 13.6 | 82 | 1.6 | 3.5 | 3.3 | 2.4 | selectivity ratio [8]: 50; Activity (Staphylococcus aureus [9]): Active; Activity (Escherichia coli [10]): Active; Activity (Escherichia coli [11]): Active; Activity (Staphylococcus aureus [12]): Active; Activity (Staphylococcus aureus [26]): Active; Activity (Pseudomonas aeruginosa [27]): Active; Activity (Staphylococcus aureus [28]): Active; Activity (Staphylococcus aureus [29]): Active; log10CFU/ml (Staphylococcus aureus [30]): 6; Ratio (Escherichia coli [25]): 5
7 | CCCCN(Cc1c2ccccc2c(Cl)c2ccccc12)C(=O)[C@@H](N)CCCCN.O=C(O)C(F)(F)F.O=C(O)C(F)(F)F | 17 | 5.3 | 6.3 | 12.4 | 91 | 1.9 | 4.8 | 4.5 | 5.3 | –
